High-throughput results from PubChem.
Hits are enriched below; roughly 1.7% of the tested compounds scored in any of these assays.
CaV13 ICDI inh – Disruptors of the CACNA1D IQ motif to Ca2+-dependent inactivation inhibitor domain association, primary screening, Förster resonance energy transfer in intact living …; HEK cells, CFP/YFP FRET ICDI-IQ, plate reader, 10 min; percent FRET-ratio fall versus neutral wells; inhibition, % at 12.3 µM; 340,000 tested, 0.098% active;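 active = mean replicate inhibition of at least 30% and at least 1% of replicates passing that level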
CFTR F508del cor – correctors of CFTR F508del function in bronchial epithelial cells | CFBE cells, YFP halide quenching; stimulated with forskolin plus potentiator P3; % fluorescence drop versus neutral controls | activity (quench increase), % at 7.58 µM | 350,000 tested, 0.36% active;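 active = mean added fluorescence quench of at least 8% versus neutral control, with both replicates also reaching 8%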;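 also: cells transiently co-express mutant CFTR-F508del with the halide-sensitive YFP; corrector assay measuring rescue of mutant channel to the surface after 24 h compound exposure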
Ecoli rRNA inh – inhibits bacterial ribosomal RNA function over humanized ribosomes. E. coli WT GFP vs humanized-ribosome RFP mutants, fluorescence, 24 h; active compounds read low; DMSO median 0, no signal -100. GFP signal change (wild-type ribosome), % (test concentration not listed). 350,000 tested, 1.6% active;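 active = significant combined selectivity score with lowered wild-type GFP, culture density cut under 30%, mutant RFP and density less affected; inactive = any of these conditions unmet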
Cneo AK release – causes C. neoformans cell lysis; adenylate kinase release luminescence, 4 h; normalised: neutral wells 0, clomiphene wells 100; lysis activity, % at 15 µM; 360,000 tested, 0.2% active;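 active = mean lysis activity across replicates of at least 80%, whatever share of replicates individually reach that level; inactive = mean lysis activity below 80%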
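Test system: log-phase Cryptococcus neoformans yeast cells. Input: 5 × 10^6 yeast cells/mL. Medium: fresh YPD growth medium. Doses: single dose. Incubation: static 4 h at 37 °C with compound, 1 h detection. Measured by: luminescent adenylate kinase detection reagent. Read-out: signal increase indicating cell lysis. Benchmarks: Clomiphene.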
Large screens that a line does not name were inactive; ! = not active in a repeat.

O=C(CSc1n[nH]c(=O)n1C1CC1)Nc1ccc(Cl)c(Cl)c1	Ecoli rRNA inh -20
CCCCn1c(CN2CCN(c3cccc(Cl)c3)CC2)nc2c1c(=O)[nH]c(=O)n2C	CFTR F508del cor 14
O=C(NCc1ccco1)N1c2ccccc2Sc2ccccc21	Ecoli rRNA inh -24
O=C([C@@H]1[C@@H](CO)[C@@H]2Cn3c(cccc3=O)[C@H]1N2Cc1cccc(Cl)c1)N1CCOCC1	Cneo AK release 98 (no result: CaV13 ICDI inh, CFTR F508del cor)
Cc1cc(Cn2nc(C(=O)NCC3CC3)cc2-c2ccccc2)on1	Ecoli rRNA inh -26.8
CC(=O)NNc1cc(N2CCOCC2)nc(N2CCOCC2)n1	CaV13 ICDI inh active
Cc1ccc(NC(=O)c2cc(Cl)nc3ccccc23)cc1	none (no result: CFTR F508del cor, Ecoli rRNA inh)
C[C@@H]1CN([C@@H](C)CO)C(=O)c2cccc(NS(=O)(=O)c3ccc(Cl)cc3)c2O[C@@H]1CN(C)S(=O)(=O)c1ccc(Cl)cc1	none (no result: CaV13 ICDI inh)
CCCNC(=O)C[C@H]1C[C@@H]2c3cc(NC(=O)Nc4ccc(OC)cc4)ccc3O[C@@H]2[C@H](CO)O1	none (no result: CaV13 ICDI inh)
CN(C)CC#Cc1cccc(-c2nc(C(=O)N3CCN(Cc4ccccc4)CC3)cc3c2[C@H](CCO)N(S(=O)C(C)(C)C)C3)c1 (stereo partly drawn)	none (no result: CaV13 ICDI inh, Ecoli rRNA inh, Cneo AK release)
COc1ccc(NC(=O)Nc2ccc3c(c2)C(=O)N([C@H](C)CO)C[C@H](C)[C@H](CN(C)C(=O)NC2CCCCC2)OCCCC[C@H](C)O3)cc1	none (no result: CaV13 ICDI inh)
CN(C)c1ccc2c(c1)[C@@H]1C[C@@H](CC(=O)NCc3cc(F)ccc3F)O[C@@H](CO)[C@@H]1O2	none (no result: CaV13 ICDI inh)
Cc1cccc2cc(CN(CCCN(C)C)C(=S)NCCc3ccccc3)c(=O)[nH]c12	Ecoli rRNA inh -17.4
Cc1ccc(-c2ccc(=O)n(Cc3c(F)cccc3Cl)n2)cc1	Ecoli rRNA inh -27
C/C=C/c1ccc2c(c1)O[C@H](CN(C)S(=O)(=O)c1ccc(F)cc1)[C@H](C)CN([C@@H](C)CO)S2(=O)=O	none (no result: CaV13 ICDI inh)
O=C(Nc1ccc(Cl)c(Cl)c1)Nc1nccs1	Ecoli rRNA inh -26
CN(C(=O)C1CCCN(c2ncnc3c2nc2n3CCCCC2)C1)c1cccc(Cl)c1 (stereo not drawn)	Ecoli rRNA inh -36
C[C@@H]1CN([C@@H](C)CO)C(=O)c2cccc(NC(=O)c3nc4ccccc4s3)c2O[C@H]1CN(C)CC1CC1	none (no result: CaV13 ICDI inh)
Cc1cc(C(=O)Nc2cccc3c2O[C@H](CN(C)S(=O)(=O)c2ccccc2)[C@H](C)CN([C@H](C)CO)C3=O)n(C)n1	Cneo AK release 90 (no result: CaV13 ICDI inh)
O=c1ccc(-c2ccc([N+](=O)[O-])cc2)nn1-c1ccccc1	none (no result: Cneo AK release)
COc1ccccc1/C=C/C=N/NC(=O)CCn1cnc2ccccc21	CFTR F508del cor 13, Ecoli rRNA inh -35
CN1C(=O)C(CC(=O)NCCc2ccccc2)N(NC(=O)c2ccc(Cl)cc2)C1=S (stereo not drawn)	none
CC(C)(C)[C@H]1CCC(=O)N([C@H](CSc2ccc(Br)cc2)Cc2ccccc2)CC1	none
Nc1ccc2c(c1)Cc1cc(N)c(Cl)cc1-2	Ecoli rRNA inh -31.4
CCNC(=O)C[C@H]1CC[C@@H](NC(=O)NC2CCCCC2)[C@H](CO)O1	Cneo AK release 97.0 (no result: CaV13 ICDI inh)
C[C@@H]1CN([C@@H](C)CO)C(=O)c2cc(NC(=O)C3CCCCC3)ccc2O[C@@H](C)CCCCO[C@@H]1CN(C)Cc1ccc2c(c1)OCO2	none (no result: CaV13 ICDI inh)
CCS(=O)(=O)NCC[C@@H]1CC[C@@H](NC(=O)C2CCOCC2)[C@@H](CO)O1	none (no result: CaV13 ICDI inh)
Cn1cnc(S(=O)(=O)Nc2ccc(C(F)(F)F)cc2)c1	none (no result: CaV13 ICDI inh, CFTR F508del cor, Ecoli rRNA inh)
COc1cccc(/C=N/NC(=O)c2cc(-c3cccn3C)n[nH]2)c1	Ecoli rRNA inh -24 (no result: CFTR F508del cor)
C[C@H](CO)N1C[C@H](C)[C@@H](CN(C)Cc2ccccc2)OCCCC[C@H](C)Oc2ccc(NS(=O)(=O)c3cn(C)cn3)cc2C1=O	none (no result: CaV13 ICDI inh)
CN(C)C(=O)c1cccc(-c2ccc([C@H]3[C@H](CO)N4C(=O)CN(C(=O)C5CCCC5)C[C@@H]34)cc2)c1	none (no result: CaV13 ICDI inh, Cneo AK release)
COc1ccc(-c2cnc3c(NC=O)cc(-c4ccc(F)cc4)cn23)cc1OC	none
COc1ccc(NCC(=O)Nc2ccc(Cl)cc2C)c(OC)c1	Ecoli rRNA inh -19
O=C(O)c1cccc(CN2C(=O)S/C(=C/c3ccccc3[N+](=O)[O-])C2=O)c1	Ecoli rRNA inh -22.2 (no result: Cneo AK release)
Cc1cc(N)n(-c2ccc(S(=O)(=O)c3ccc(C(C)C)cc3)cc2)n1	Ecoli rRNA inh -26 (no result: Cneo AK release)
COc1ccc(C#Cc2ccc3c(c2)O[C@@H](CN(C)C(C)=O)[C@@H](C)CN([C@H](C)CO)S3(=O)=O)cc1	Cneo AK release 102 (no result: CaV13 ICDI inh)
Cc1ccc(-c2nc3ccccc3c(=O)n2NC(=O)COc2ccccc2)cc1	none (no result: CFTR F508del cor, Ecoli rRNA inh, Cneo AK release)
O=c1c(O)c(-c2cc(O)c(O)c(O)c2)oc2cc(O)cc(O)c12	Ecoli rRNA inh -24
O=C(COc1ccc(Cl)cc1)Nc1nc(-c2ccncc2)cs1	none (no result: CaV13 ICDI inh)
Cc1ccc(Cl)cc1NC(=S)N(C)N	none
C[C@@H]1CN([C@@H](C)CO)S(=O)(=O)c2ccc(-c3ccccc3)cc2O[C@H]1CN(C)Cc1cccnc1	none (no result: CaV13 ICDI inh)
C[C@H](CO)N1C[C@H](C)[C@H](CN(C)C(=O)C2CC2)Oc2cc(-c3ccc(C(=O)N(C)C)cc3)ccc2S1(=O)=O	none (no result: CaV13 ICDI inh, Cneo AK release)
CC1CCCCN1Cc1c(O)ccc2c(=O)c(-c3nc4ccccc4s3)coc12 (stereo not drawn)	CaV13 ICDI inh 44
CN(C)C(CNc1ncnc2sc3c(c12)CCCCC3)c1ccco1 (stereo not drawn)	Ecoli rRNA inh -38.3 (no result: Cneo AK release)
O=C(CC1CC1)N1[C@H](CO)[C@H](c2ccccc2)C12CN(S(=O)(=O)c1ccccc1)C2	none (no result: CaV13 ICDI inh, Cneo AK release)
CSCCC(=O)Nc1nc(-c2ccccn2)cs1	Ecoli rRNA inh -29 (no result: Cneo AK release)
O=C1C(=Cc2cccs2)Oc2ccccc21	Ecoli rRNA inh -19
COCC#Cc1cnc2c(c1)C(=O)N([C@H](C)CO)C[C@H](C)[C@H](CN(C)C(=O)C1CC1)O2	Cneo AK release 101.3 (no result: CaV13 ICDI inh)
Brc1ccc(/C=N/n2cnnc2)s1	Ecoli rRNA inh -51 (no result: Cneo AK release)
CCC1C(c2ccccc2)N(C)C(c2ccccc2)CC1(O)c1ccccc1 (stereo not drawn)	none (no result: Cneo AK release)
CCC(=O)N1C[C@H]2[C@@H](c3ccccc31)[C@@H](CO)N2Cc1cc(F)ccc1F	none (no result: CaV13 ICDI inh)
CSc1nc(SC(C)C(=O)O)c2c3c(sc2n1)COC(C)(C)C3 (stereo not drawn)	Ecoli rRNA inh -23
COc1cc(/C=C2\SC(=O)N(c3cccc(Cl)c3)C2=O)cc([N+](=O)[O-])c1O	Ecoli rRNA inh -33 (no result: Cneo AK release)
Oc1ccc2ccccc2c1/C=N/Nc1ccccc1	none (no result: CFTR F508del cor, Ecoli rRNA inh, Cneo AK release)
C=CCn1c(-c2cc(-c3ccc(C)cc3)nc3ccccc23)n[nH]c1=S	Ecoli rRNA inh -29 (no result: Cneo AK release)
Cc1ccc(S(=O)(=O)N2CCN(C(=O)COC(=O)c3ncc(Cl)c(Cl)c3Cl)CC2)c(C)c1	Ecoli rRNA inh -23
COc1ccccc1S(=O)(=O)N(C)C[C@H]1Oc2cc(Br)ccc2S(=O)(=O)N([C@H](C)CO)C[C@H]1C	Ecoli rRNA inh -34!
C[C@H](CO)N1C[C@H](C)[C@@H](CN(C)Cc2ccc(Cl)c(Cl)c2)Oc2ccc(NC(=O)Nc3ccccc3)cc2CC1=O	none (no result: CaV13 ICDI inh)
